Results as given in ChEMBL document CHEMBL5247578, “Effective synthesis of benzimidazoles-imidazo[1,2-a]pyrazine conjugates: A comparative study of mono-and bis-benzimidazoles for antitumor activity” (Eur J Med Chem, 2019).

Tests used:
[1] = n-Octanol/phosphate buffer partition coefficient, logP of the compound at pH 7.4 incubated for 85 mins by shake-flask method; assay type: physicochemical
Method in brief: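 Octanol–water partition by shake-flask: n-octanol with 0.15 M phosphate buffer pH 7.4 at 10:1 volumes. Buffer-phase absorbance read before mixing, then shaken 50 min and centrifuged at 2500 rpm for 35 min. Buffer absorbance read again; P = (Ai−Af)/Af × Vw/Vo.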

MDA-MB-468 = assay: Antiproliferative activity against human MDA-MB-468 cells assessed as cell growth inhibition at 10 uM incubated for 48 hrs by sulforhodamine B assay relative to control; assay type: functional
Method in brief: (§1)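 NCI-60 single-dose screen at 10^-5 M. Cells grown in RPMI 1640 with 5% FBS and 2 mM L-glutamine, plated at 5,000–40,000 cells/well, and preincubated 24 h. Drug (DMSO stock) added and incubated 48 h at 37 °C, 5% CO2. Adherent cells fixed with cold TCA, stained with 0.4% SRB in 1% acetic acid, dye solubilized in 10 mM trizma base, A515 read. Percent growth taken against time-zero and untreated control.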

Hs-578T = assay: Antiproliferative activity against human Hs-578T cells assessed as cell growth inhibition at 10 uM incubated for 48 hrs by sulforhodamine B assay relative to control; assay type: functional; method in brief: as §1
MCF7 = assay: Antiproliferative activity against human MCF7 cells assessed as cell growth inhibition at 10 uM incubated for 48 hrs by sulforhodamine B assay relative to control; assay type: functional; method in brief: as §1
PC-3 = assay: Antiproliferative activity against human PC-3 cells assessed as cell growth inhibition at 10 uM incubated for 48 hrs by sulforhodamine B assay relative to control; assay type: functional; method in brief: as §1
SN12C = assay: Antiproliferative activity against human SN12C cells assessed as cell growth inhibition at 10 uM incubated for 48 hrs by sulforhodamine B assay relative to control; assay type: functional; method in brief: as §1
RXF 393 = assay: Antiproliferative activity against human RXF 393 cells assessed as cell growth inhibition at 10 uM incubated for 48 hrs by sulforhodamine B assay relative to control; assay type: functional; method in brief: as §1
ACHN = assay: Antiproliferative activity against human ACHN cells assessed as cell growth inhibition at 10 uM incubated for 48 hrs by sulforhodamine B assay relative to control; assay type: functional
Method in brief: (§2)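 Single-dose NCI-60 prescreen at 10^-5 M. Cells in RPMI 1640 with 5% FBS and 2 mM L-glutamine, seeded 5,000–40,000 cells/well with 24 h preincubation, then drug exposure for 48 h at 37 °C under 5% CO2. Growth read by SRB staining of TCA-fixed cells at 515 nm against time-zero and untreated controls. Negative growth values denote cell kill.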

A498 = assay: Antiproliferative activity against human A498 cells assessed as cell growth inhibition at 10 uM incubated for 48 hrs by sulforhodamine B assay relative to control; assay type: functional; method in brief: as §2
NCI/ADR-RES = assay: Antiproliferative activity against human NCI/ADR-RES cells assessed as cell growth inhibition at 10 uM incubated for 48 hrs by sulforhodamine B assay relative to control; assay type: functional; method in brief: as §1
OVCAR-8 = assay: Antiproliferative activity against human OVCAR-8 cells assessed as cell growth inhibition at 10 uM incubated for 48 hrs by sulforhodamine B assay relative to control; assay type: functional; method in brief: as §1
OVCAR-5 = assay: Antiproliferative activity against human OVCAR-5 cells assessed as cell growth inhibition at 10 uM incubated for 48 hrs by sulforhodamine B assay relative to control; assay type: functional; method in brief: as §1
OVCAR-3 = assay: Antiproliferative activity against human OVCAR-3 cells assessed as cell growth inhibition at 10 uM incubated for 48 hrs by sulforhodamine B assay relative to control; assay type: functional; method in brief: as §1
SK-MEL-5 = assay: Antiproliferative activity against human SK-MEL-5 cells assessed as cell growth inhibition at 10 uM incubated for 48 hrs by sulforhodamine B assay relative to control; assay type: functional; method in brief: as §1
SK-MEL-2 = assay: Antiproliferative activity against human SK-MEL-2 cells assessed as cell growth inhibition at 10 uM incubated for 48 hrs by sulforhodamine B assay relative to control; assay type: functional; method in brief: as §1
M14 = assay: Antiproliferative activity against human M14 cells assessed as cell growth inhibition at 10 uM incubated for 48 hrs by sulforhodamine B assay relative to control; assay type: functional; method in brief: as §1
LOX IMVI = assay: Antiproliferative activity against human LOX IMVI cells assessed as cell growth inhibition at 10 uM incubated for 48 hrs by sulforhodamine B assay relative to control; assay type: functional; method in brief: as §1
U-251 = assay: Antiproliferative activity against human U-251 cells assessed as cell growth inhibition at 10 uM incubated for 48 hrs by sulforhodamine B assay relative to control; assay type: functional; method in brief: as §1
SNB-75 = assay: Antiproliferative activity against human SNB-75 cells assessed as cell growth inhibition at 10 uM incubated for 48 hrs by sulforhodamine B assay relative to control; assay type: functional; method in brief: as §1
SF-539 = assay: Antiproliferative activity against human SF-539 cells assessed as cell growth inhibition at 10 uM incubated for 48 hrs by sulforhodamine B assay relative to control; assay type: functional; method in brief: as §1
SF-295 = assay: Antiproliferative activity against human SF-295 cells assessed as cell growth inhibition at 10 uM incubated for 48 hrs by sulforhodamine B assay relative to control; assay type: functional; method in brief: as §1
HCT-116 = assay: Antiproliferative activity against human HCT-116 cells assessed as cell growth inhibition at 10 uM incubated for 48 hrs by sulforhodamine B assay relative to control; assay type: functional
Method in brief: (§3)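 NCI-60 one-dose prescreen at 10^-5 M. Cells grown in RPMI 1640 with 5% FBS and 2 mM glutamine, preincubated 24 h, then exposed 48 h at 37 °C. Adherent lines TCA-fixed, SRB-stained, A515 read. Growth percent relative to time-zero and control; negative values mean cell kill.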

NCI-H522 = assay: Antiproliferative activity against human NCI-H522 cells assessed as cell growth inhibition at 10 uM incubated for 48 hrs by sulforhodamine B assay relative to control; assay type: functional; method in brief: as §1
NCI-H460 = assay: Antiproliferative activity against human NCI-H460 cells assessed as cell growth inhibition at 10 uM incubated for 48 hrs by sulforhodamine B assay relative to control; assay type: functional; method in brief: as §1
EKVX = assay: Antiproliferative activity against human EKVX cells assessed as cell growth inhibition at 10 uM incubated for 48 hrs by sulforhodamine B assay relative to control; assay type: functional; method in brief: as §3
A549 = assay: Antiproliferative activity against human A549 cells assessed as cell growth inhibition at 10 uM incubated for 48 hrs by sulforhodamine B assay relative to control; assay type: functional; method in brief: as §2
RPMI-8226 = assay: Antiproliferative activity against human RPMI-8226 cells assessed as cell growth inhibition at 10 uM incubated for 48 hrs by sulforhodamine B assay relative to control; assay type: functional; method in brief: as §1
MOLT-4 = assay: Antiproliferative activity against human MOLT-4 cells assessed as cell growth inhibition at 10 uM incubated for 48 hrs by sulforhodamine B assay relative to control; assay type: functional; method in brief: as §1
HL-60 = assay: Antiproliferative activity against human HL-60 cells assessed as cell growth inhibition at 10 uM incubated for 48 hrs by sulforhodamine B assay relative to control; assay type: functional; method in brief: as §3
CCRF-CEM = assay: Antiproliferative activity against human CCRF-CEM cells assessed as cell growth inhibition at 10 uM incubated for 48 hrs by sulforhodamine B assay relative to control; assay type: functional; method in brief: as §2
BT-549 = assay: Antiproliferative activity against human BT-549 cells assessed as cell growth inhibition at 10 uM incubated for 48 hrs by sulforhodamine B assay relative to control; assay type: functional; method in brief: as §2

Compound | logD at 1.417 h [1] | inhibition at 10 µM (Hs-578T) | inhibition at 10 µM (MCF7) | inhibition at 10 µM (PC-3) | inhibition at 10 µM (SN12C) | inhibition at 10 µM (ACHN) | inhibition at 10 µM (NCI/ADR-RES) | inhibition at 10 µM (OVCAR-8) | inhibition at 10 µM (OVCAR-5) | inhibition at 10 µM (OVCAR-3) | inhibition at 10 µM (SK-MEL-5) | inhibition at 10 µM (SK-MEL-2) | inhibition at 10 µM (LOX IMVI) | inhibition at 10 µM (U-251) | inhibition at 10 µM (SNB-75) | inhibition at 10 µM (SF-539) | inhibition at 10 µM (SF-295) | inhibition at 10 µM (HCT-116) | inhibition at 10 µM (NCI-H522) | inhibition at 10 µM (NCI-H460) | other results
COc1ccccc1-c1cn2ccnc2c(-c2ccc3ncn(C4CCCCC4)c3c2)n1 | 1.72 | 15.8% | 8.4% | 43.1% | 7.73% | 4.48% | 0.06% | 8.78% | 6.61% | 6.57% | 8.94% | 12.1% | 5.13% | 21% | 35% | 8.07% | 9.76% | 28.3% | 22.2% | 9.62% | inhibition at 10 µM (MDA-MB-468): 14.6%; inhibition at 10 µM (RXF 393): 0.95%; inhibition at 10 µM (A498): 13.9%; inhibition at 10 µM (M14): 1.12%; inhibition at 10 µM (EKVX): 13.3%; inhibition at 10 µM (A549): 13.9%; inhibition at 10 µM (RPMI-8226): 35.9%; inhibition at 10 µM (MOLT-4): 22.4%; inhibition at 10 µM (HL-60): 14.6%; inhibition at 10 µM (CCRF-CEM): 17.4%
c1ccc(Cn2cnc3ccc(-c4nc(-c5cccc6ccccc56)cn5ccnc45)cc32)cc1 | 2 | 5.98% | 29.2% | 31.4% | 5.62% | 12.3% | 5.83% | 6.22% | 1.83% | 1.44% | 9.69% | 16.9% | 16.5% | 5.53% | 16.2% | 4.22% | 8.22% | 32.9% | 29.3% | 3.8% | inhibition at 10 µM (A498): 6.74%; inhibition at 10 µM (M14): 4.41%; inhibition at 10 µM (EKVX): 24.6%; inhibition at 10 µM (A549): 7.31%; inhibition at 10 µM (RPMI-8226): 26.9%; inhibition at 10 µM (MOLT-4): 22.3%; inhibition at 10 µM (CCRF-CEM): 6.22%
Clc1ccc(-c2cn3ccnc3c(-c3ccc4ncn(C5CCCCC5)c4c3)n2)cc1 | 1.51 | 6.35% | 21.8% | 24.6% | 13.5% | 5.45% | 11.1% | 3.78% | 0.84% | 10.8% | 12.4% | 10.9% | 14.8% | 11.3% | 31.1% | 6.3% | 14.5% | 7.34% | 19.8% | 4.14% | inhibition at 10 µM (MDA-MB-468): 10.6%; inhibition at 10 µM (BT-549): 23.8%; inhibition at 10 µM (RXF 393): 6.73%; inhibition at 10 µM (M14): 10%; inhibition at 10 µM (EKVX): 13.1%; inhibition at 10 µM (A549): 11.6%; inhibition at 10 µM (RPMI-8226): 19%; inhibition at 10 µM (MOLT-4): 8.87%; inhibition at 10 µM (HL-60): 15.6%; inhibition at 10 µM (CCRF-CEM): 11.4%
Brc1ccc(-c2cn3ccnc3c(-c3ccc4ncn(C5CCCCC5)c4c3)n2)cc1 | 1.73 | 24.5% | 46.4% | 42.4% | 18.4% | 21.4% | 30.5% | 13.2% | 8.95% | 26.3% | 23.6% | 24.1% | 30.7% | 23.7% | 34.5% | 24.4% | 41.3% | 31.2% | 35.5% | 13.2% | inhibition at 10 µM (MDA-MB-468): 33.7%; inhibition at 10 µM (BT-549): 35.1%; inhibition at 10 µM (RXF 393): 34%; inhibition at 10 µM (A498): 20.7%; inhibition at 10 µM (M14): 26.9%; inhibition at 10 µM (EKVX): 16.2%; inhibition at 10 µM (A549): 15.3%; inhibition at 10 µM (RPMI-8226): 32%; inhibition at 10 µM (MOLT-4): 20.4%; inhibition at 10 µM (HL-60): 23.2%
Cc1cccc(-c2cn3ccnc3c(-c3ccc4ncn(Cc5ccccc5)c4c3)n2)c1 | 2.16 | 8.47% | 22.2% | 24.8% | 4.72% | 12.4% | 12.1% | 11.5% | 6.64% | 13.9% | 10.1% | 6.34% | 14.8% | 19.4% | 21.7% | 7.28% | 14.3% | 36.7% | 28.4% | 10.1% | inhibition at 10 µM (MDA-MB-468): 16.6%; inhibition at 10 µM (RXF 393): 2.01%; inhibition at 10 µM (A498): 22.1%; inhibition at 10 µM (EKVX): 22.3%; inhibition at 10 µM (A549): 14.9%; inhibition at 10 µM (RPMI-8226): 37.5%; inhibition at 10 µM (MOLT-4): 36.9%; inhibition at 10 µM (HL-60): 18.2%; inhibition at 10 µM (CCRF-CEM): 21.1%
CCc1ccc(-c2cn3ccnc3c(-c3ccc4ncn(Cc5ccccc5)c4c3)n2)cc1 | 1.96 | 21.8% | 58% | 50.4% | 22.5% | 44.7% | 41.2% | 30.8% | 14.9% | 31.2% | 47.9% | 14.8% | 50.1% | 46.1% | 29.3% | 21.2% | 51.2% | 61.2% | 45.9% | 42% | inhibition at 10 µM (MDA-MB-468): 17.2%; inhibition at 10 µM (BT-549): 15.9%; inhibition at 10 µM (RXF 393): 30.7%; inhibition at 10 µM (M14): 36.4%; inhibition at 10 µM (EKVX): 39.7%; inhibition at 10 µM (A549): 45.4%; inhibition at 10 µM (RPMI-8226): 55.4%; inhibition at 10 µM (MOLT-4): 54.2%; inhibition at 10 µM (HL-60): 39.6%; inhibition at 10 µM (CCRF-CEM): 49.7%
